Screening results as filed in PubChem BioAssay.
TbHK1 inh = Trypanosoma brucei hexokinase 1 inhibitors, primary screen, biochemical, G6PDH-coupled NADH absorbance, MLSCN library | actives 0.11% (n = 220,000) | hexokinase 1 [Trypanosoma brucei] | inhibition, % at 10 µM | recombinant TbHK1, G6PDH-coupled NADH A340;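 active means inhibition of 50% or more in the single-dose primary screen; inactive means inhibition below 50%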
Mdm2 ligase inh = MDM2-luciferase reporter signal enhancers, primary screen, MDM2 E3 ligase inhibitor project, cell-based, luminescence, 1536-well; E3 ubiquitin-protein ligase Mdm2 (Homo sapiens), Q00987; cell-based MDM2 ubiquitination luciferase reporter, 2 h; 0 = plate control, 100 = twice control, blank-subtracted; signal enhancement, % at 5 µM; actives 0.11% (n = 210,000);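 active means signal enhancement of 30% or more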;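 further: luminescence tracks abundance of the self-degrading MDM2-luciferase fusion protein; higher signal means inhibition of MDM2 E3 ligase activity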
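Material: Stable MDM2–luciferase fusion reporter cells | Amount: 2000 cells seeded into each well | Dosing: One concentration, 5 µM, with 0.2% DMSO | Incubation: 4 h cell settling then 2 h compound exposure, 37 °C | Measured by: Luciferase luminescence | Read-out basis: % enhancement relative to plate controls after blank subtraction | Benchmarks: Control and blank well means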
Wee1 degr inh = Wee1 degradation inhibitors, primary screen, cell-based, HeLa, Wee1K328M-luciferase, luminescence. reporter increase, % at 5 µM. HeLa Luc-Wee1K328M stability; 100% = proteasome inhibitor MG132 effect. actives 1.2% (n = 220,000). AID 1321, 2008. Wee1-like protein kinase (Homo sapiens), P30291;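 active means activation above the mean of all tested compounds plus 3 SD, set per screening run, cut at about 8.8% in these data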;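 further: cells exposed to compound for 20 h before luminescence read; 0% = DMSO alone and 100% = MG132 at 30 µM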
Hck Nef HTS = inhibitors of Nef-activated human Hck kinase, primary screen, biochemical, Z-Lyte FRET, 384-well, Hck-YEEI | Recombinant Hck-YEEI plus Nef, Z-Lyte FRET kinase assay | inhibition, % at 20 µM | actives 0.68% (n = 220,000) | AID 463187, 2010;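 active means Hck-Nef kinase inhibition above about 50%, limit read from the data; inactive means inhibition below that limit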;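 further: 0% = DMSO with Hck plus Nef and 100% = Hck alone without Nef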
14-3-3 Bad PPI = inhibitors of 14-3-3 zeta/Bad binding, primary screen, biochemical, TR-FRET, bovine 14-3-3 zeta. inhibition, % at 21.7 µM. TR-FRET 14-3-3zeta/Dy647-pBad peptide displacement, 1 h. AID 781, 2007. actives 0.71% (n = 220,000);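 active means inhibition above about 70%, limit read from the data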;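 further: 0% = full 14-3-3 plus peptide FRET controls and 100% = background without 14-3-3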
Target sequence (P63103 whole entry, looked up): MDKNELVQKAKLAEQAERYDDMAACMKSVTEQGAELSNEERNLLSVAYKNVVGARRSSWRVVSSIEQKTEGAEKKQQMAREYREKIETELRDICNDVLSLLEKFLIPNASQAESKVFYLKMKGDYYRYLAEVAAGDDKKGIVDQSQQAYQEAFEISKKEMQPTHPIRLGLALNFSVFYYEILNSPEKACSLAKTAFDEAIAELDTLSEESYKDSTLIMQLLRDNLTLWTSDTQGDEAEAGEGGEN
G6PDH counter = Leuconostoc G6PDH inhibition, confirmation, counter-screen for TbHK1 inhibitor project, biochemical, DPI cherry-picked compounds, single concentration; shares compounds with TbHK1 inh; purified G6PDH, NADH absorbance, 1 h; inhibition, % at 10 µM; actives 7% (n = 210); AID 2516, 2010;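 active means at least 50% inhibition in the glucose-6-phosphate dehydrogenase coupled counterscreen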
TbHK1 confirm = TbHK1 inhibitor retest, confirmation, biochemical, DPI cherry-picked primary actives. shares compounds with TbHK1 inh. inhibition, % at 10 µM. AID 2560, 2010. actives 10% (n = 210). recombinant TbHK1, G6PDH-coupled NADH A340 absorbance;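 active means inhibition of at least 50% in both of the two screening runs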;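 further: 0% and 100% set by the maximum and minimum signal control wells on each plate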
* marks the source's active call; other numbers are inactive results; · = no result given. Compounds with a hit are over-represented: about 2.7% of the library has one in this group of screens.

SMILES | TbHK1 inh | Mdm2 ligase inh | Wee1 degr inh | Hck Nef HTS | 14-3-3 Bad PPI | G6PDH counter | TbHK1 confirm
CCOc1ccc(NC(N)=O)cc1 | 60* | -26 | -3 | 7 | -13 | -1 | 4
COCCCN1C(=O)c2ccc(C(=O)Nc3ccc(OC)cc3)cc2C1=O | -11 | -21 | 1 | -1 | 3 | · | ·
CCOCCCNC(=O)C(NC(=O)c1cnccn1)c1ccc(C)cc1 (stereo not given) | 55* | -15 | 0 | 1 | -6 | -5 | 3
O=C(COC(=O)CNC(=O)c1ccccc1)Nc1ccc(F)c([N+](=O)[O-])c1 | -4 | -8 | 1 | 20 | -9 | · | ·
COc1ccc(CNC(=O)CS(=O)CC(=O)O)cc1OC (stereo not given) | 1 | 6 | -1 | -10 | -1 | · | ·
Cc1cc(=O)[nH]c(N/N=C/c2c(O)n(-c3ccccc3)c(=O)c3ccccc23)n1 | 56* | -2 | 2 | 1 | -28 | -57 | -23
O=C(O)CCN=C1CCCc2ccccc2N1 | 54* | 4 | 0 | 3 | 0 | -1 | 4
CCN1/C(=C/C=C/c2oc3ccc4ccccc4c3[n+]2CC)Oc2ccc3ccccc3c21 | 100* | -8 | 0 | -15 | 91* | 132* | 85*
NC(=O)C1CCN(C(=O)CN(c2cccc(C(F)(F)F)c2)S(=O)(=O)c2ccccc2)CC1 | 52* | -25 | -1 | 6 | -10 | -7 | 0
CCOc1ccc(N2CC(=O)N/C2=N\c2nc(C)cc(C)n2)cc1 | 69* | -33 | -2 | 11 | -2 | -9 | -8
Cn1c(SCc2cccc(F)c2)nnc1-c1ccccn1 | 55* | -24 | 3 | 6 | 1 | -8 | -2
CC1(C(=O)CSc2n[nH]c(-c3ccccc3Cl)n2)CCC(=O)O1 (stereo not given) | 67* | 5 | 2 | 5 | 41 | -11 | -2
Cc1cc(/C=C2\SC(=S)NC2=O)c(C)n1-c1ccc(O)cc1 | -7 | -45 | 1 | 30 | 6 | · | ·
O=C(Oc1ccc(=O)n(-c2ccccc2)n1)c1ccc(Cl)cc1 | -6 | 0 | 2 | 1 | 48 | · | ·
CCC(C)COC(=O)C(C#N)c1nc2ccccc2nc1N1CCCCC1 (stereo not given) | 56* | 5 | -3 | 2 | 0 | -12 | 18
Cc1csc(NC(=O)c2cc3c(s2)-c2ccccc2OC3)n1 | -13 | -30 | 0 | 28 | 3 | · | ·
CN(Cc1ccsc1)C(=O)CCc1nnc(Cc2c[nH]c3ccccc23)o1 | -5 | -12 | 3 | 25 | -14 | · | ·
Cc1nc2ccccc2c(=O)n1NC(=O)Cc1ccccc1 | -2 | · | 0 | -7 | · | · | ·
CCOC(=O)CSc1ccc(S(=O)(=O)N2CCC(C)CC2)cc1[N+](=O)[O-] | -3 | -1 | 2 | 0 | -2 | · | ·
Cn1cc([N+](=O)[O-])c(C(=O)Nc2ccc(-c3nc4ccccc4o3)cc2)n1 | -15 | · | 0 | 23 | 6 | · | ·
COc1ccc(-c2nc(C3CCCCC3)no2)cc1OC | 64* | -3 | -4 | 7 | -7 | -12 | -5
CCOC(=O)/C(C#N)=C\C1=C(N2CCOCC2)CC(C)(C)OC1 | 2 | -8 | -1 | 20 | -7 | · | ·
O=C(c1cccs1)N1CCN(Cc2ccccc2)CC1 | -1 | 8 | 3 | 6 | 5 | · | ·
N#Cc1cnn2ccn(C3OC(CO)C(O)C3O)c12 (stereo not given) | -9 | -17 | 3 | 7 | -2 | · | ·
CC1(C)C2CCC1(C)C(OCC[N+](C)(C)CC(=O)OC1CCCCC1)C2 (stereo not given) | 11 | -8 | 1 | 0 | 34 | · | ·
SMILES | TbHK1 inh | Mdm2 ligase inh | Wee1 degr inh | Hck Nef HTS | 14-3-3 Bad PPI | G6PDH counter | TbHK1 confirm
CCOC(=O)c1c(C)c(C(=O)NCc2cccnc2)c(C)n1C | 63* | -3 | 3 | 10 | 1 | -2 | 1
Cc1occc1-c1nnc(SCC(=O)N2CCOCC2)n1CCc1ccccc1 | 54* | 3 | -2 | 7 | -1 | -10 | -2
COc1cccc2c(=O)c(C(=O)NCc3cccs3)c[nH]c12 | 53* | -17 | 4 | 9 | -16 | -13 | -22
Cn1c(COc2ccccc2)nnc1SCCSc1nnc(COc2ccccc2)n1C | 5 | -11 | -3 | 3 | 3 | · | ·
CCc1cccc(NC(=O)NC2CCCCC2)c1 | 60* | -3 | 4 | 13 | 1 | -5 | 5
CCCCc1oc2ccccc2c1C(=O)c1cc(I)c(OCCN(CC)CC)c(I)c1 | 63* | · | -3 | -2 | 19 | 8 | 6
c1cc(-c2nnc(-c3ccncc3)o2)ccn1 | 74* | -28 | 3 | 5 | 19 | -7 | -7
CCCC(=O)Nc1c(-c2ccc(OC)cc2)c(=O)c2ccccc2n1C | -37 | 0 | 1 | 1 | 13 | · | ·
NC(=O)C1CCN(C2CC(=O)N(c3cccc(F)c3)C2=O)CC1 (stereo not given) | 61* | -51 | -1 | 7 | 6 | -1 | 2
CCCc1[nH]n(-c2ccc([N+](=O)[O-])cc2)c(=O)c1C=NCCCn1ccnc1 | -23 | 2 | -2 | 27 | 3 | · | ·
CCCCCC(=O)NNC1CC(=O)N(c2cccc(OCC)c2)C1=O (stereo not given) | -8 | -23 | 0 | 9 | 3 | · | ·
Cc1ccc(Cn2c(-n3nc(C)cc3C)nc3c2c(=O)[nH]c(=O)n3C)cc1 | 56* | -4 | 2 | 4 | 2 | -11 | 0
O=C(Nc1ccc(Nc2ccncc2)cc1)c1ccc([N+](=O)[O-])cc1 | -25 | -24 | 0 | 24 | -8 | · | ·
COc1ccc(C(=O)c2ccccc2)cc1 | -2 | -30 | 1 | -2 | 6 | · | ·
CC(=O)Nc1sc(N/N=C/c2ccccc2F)nc1-c1ccc(C)cc1 | -15 | -81 | 0 | 29 | 3 | · | ·
Cc1cccn2c(=O)c(C=O)c(N3CCCCCC3)nc12 | -20 | -6 | 1 | 5 | -3 | · | ·
